The record followed here is ChEMBL document CHEMBL1667862, “Chisopanins A-K, 11 new protolimonoids from Chisocheton paniculatus and their anti-inflammatory activities” (Bioorg Med Chem, 2011).

Test [1] deals with RAW264.7. The test is described as follows: Antiinflammatory activity in mouse RAW264.7 cells assessed as inhibition of LPS-induced nitric oxide production treated 2 hrs before LPS challenge measured after 18 hrs by griess reaction. It counts as functional, cell-based. The method in brief: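 RAW 264.7 cells seeded at 1 × 10^5 per well in 24-well plates in RPMI 1640 with 10% heat-inactivated FBS, grown 24 h. Pretreated 2 h with compounds (40, 20, 10, 5, 2.5 µM; DMSO ≤0.1% final), then stimulated with LPS 2 µg/mL for 18 h. Nitrite measured. Mean ± SD.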

The subject of test [2] is RAW264.7. The test is described as follows: Antiinflammatory activity in mouse RAW264.7 cells assessed as inhibition of LPS-induced TNFalpha production treated 2 hrs before LPS challenge measured after 24 hrs by ELISA. It counts as functional, cell-based. Conditions: in the assay text read “measured after 18 hrs” for “measured after 24 hrs”. The method in brief:
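RAW 264.7 cells (RPMI 1640, 10% heat-inactivated FBS, 37 °C, 5% CO2) seeded in 24-well plates, grown 24 h, then exposed to compounds (100, 50, 25, 12.5, 6.25 µM) and LPS as for the nitrite assay. TNF-α in medium measured by mouse ELISA kit. Data as mean ± SD.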

Consider `CO[C@@H]1O[C@@H]([C@H](O)C(C)(C)O)C[C@H]1[C@H]1CC[C@]2(C)C3=CC[C@H]4C(C)(C)C(=O)CC[C@]4(C)[C@H]3CC[C@@]12C`, for which the IC50 with RAW264.7 [1] was 29.4 µM; in the test with RAW264.7 [2], 54.6 µM.

Take `CC(=O)O[C@@H]1CC[C@]2(C)[C@H]3CC[C@]4(C)C(=CC[C@@H]4[C@H]4CO[C@H](C(C)(C)O)[C@H](O)C4)[C@]3(C)[C@H](O)C[C@H]2C1(C)C`: the half-inhibitory concentration (IC50) in the test with RAW264.7 [1] is greater than 50 µM; with RAW264.7 [2], 73.5 µM.

With `CC(=O)O[C@@H]1CC[C@]2(C)[C@H]3CC[C@]4(C)C(=CC[C@@H]4[C@H]4COC(C)(C)[C@@H](O)[C@H](O)C4)[C@]3(C)[C@H](O)C[C@H]2C1(C)C` [CHISIAMOL B], the values for the concentration for half-maximal inhibition (IC50) in the test with RAW264.7 [1] and in the test with RAW264.7 [2] were 16.5 µM and greater than 100 µM, respectively.

As for `CC(=O)O[C@@H]1CC[C@]2(C)[C@H]3CC[C@]4(C)C(=CC[C@@H]4[C@H]4COC(C)(C)[C@@H](O)[C@H](O)C4)[C@]3(C)[C@H](OC(C)=O)C[C@H]2C1(C)C` [CHISIAMOL C], the IC50 is 8.7 µM in the test on RAW264.7 [1] and greater than 100 µM with RAW264.7 [2].

Regarding `CO[C@@H]1O[C@@H]([C@H](O)C(C)(C)O)C[C@H]1[C@H]1CC=C2[C@]3(C)[C@H](O)C[C@H]4C(C)(C)[C@H](OC(C)=O)CC[C@]4(C)[C@H]3CC[C@]21C` [CHISIAMOL D], the results for the IC50 in the test on RAW264.7 [1] and in the test with RAW264.7 [2] were 6.5 µM and greater than 100 µM, respectively.

Take `CO[C@H]1O[C@@H]([C@H](O)C(C)(C)O)C[C@H]1[C@H]1CC=C2[C@]3(C)[C@H](O)C[C@H]4C(C)(C)[C@H](OC(C)=O)CC[C@]4(C)[C@H]3CC[C@]21C` [CHISIAMOL E]: the figures for the IC50 with RAW264.7 [1] and in the test with RAW264.7 [2] were 8.9 µM and greater than 100 µM, respectively.

Take `CC(=O)O[C@@H]1CC[C@]2(C)[C@H]3CC[C@]4(C)C(=CC[C@@H]4[C@H]4CO[C@](O)(C(C)(C)O)[C@H](O)C4)[C@]3(C)[C@H](OC(C)=O)C[C@H]2C1(C)C` [CHISOPANIN A]: the values for the IC50 with RAW264.7 [1] and with RAW264.7 [2] were 5.4 µM and 26.9 µM, respectively.

For `CC(=O)O[C@@H]1CC[C@]2(C)[C@H]3CC[C@]4(C)C(=CC[C@@H]4[C@H]4CO[C@](O)(C(C)(C)O)[C@H](O)C4)[C@]3(C)[C@H](O)C[C@H]2C1(C)C` [CHISOPANIN B], the IC50 with RAW264.7 [1] was 7.9 µM; with RAW264.7 [2] it was 30.7 µM.

In the case of `C=C(C)[C@@H](O)[C@H]1C[C@@H]([C@H]2CC=C3[C@]4(C)[C@H](O)C[C@H]5C(C)(C)[C@H](OC(C)=O)CC[C@]5(C)[C@H]4CC[C@]32C)[C@H](OC)O1` [CHISOPANIN C], the IC50 was 40 µM with RAW264.7 [1] and greater than 100 µM in the test with RAW264.7 [2].

Take `C=C(C)[C@@H](O)[C@H]1C[C@@H]([C@H]2CC=C3[C@]4(C)[C@H](O)C[C@H]5C(C)(C)[C@H](OC(C)=O)CC[C@]5(C)[C@H]4CC[C@]32C)[C@H](OCC)O1` [CHISOPANIN D]: the IC50 is greater than 50 µM in the test on RAW264.7 [1] and greater than 100 µM in the test on RAW264.7 [2].

`CO[C@@H]1O[C@@H]([C@H](O)C(C)(C)OC)C[C@H]1[C@H]1CC=C2[C@]3(C)[C@H](O)C[C@H]4C(C)(C)[C@H](OC(C)=O)CC[C@]4(C)[C@H]3CC[C@]21C` [CHISOPANIN E]: the IC50 in the test on RAW264.7 [1] was 6.2 µM; in the test with RAW264.7 [2], greater than 100 µM.

In the case of `CO[C@H]1O[C@@H]([C@H](O)C(C)(C)OC)C[C@H]1[C@H]1CC=C2[C@]3(C)[C@H](O)C[C@H]4C(C)(C)[C@H](OC(C)=O)CC[C@]4(C)[C@H]3CC[C@]21C` [CHISOPANIN F], the IC50 in the test on RAW264.7 [1] is 6.9 µM; with RAW264.7 [2], greater than 100 µM.

Consider `CCO[C@@H]1O[C@@H]([C@H](O)C(C)(C)O)C[C@H]1[C@H]1CC=C2[C@]3(C)[C@H](O)C[C@H]4C(C)(C)[C@H](OC(C)=O)CC[C@]4(C)[C@H]3CC[C@]21C` [CHISOPANIN G], for which the IC50 with RAW264.7 [1] is 5.4 µM; with RAW264.7 [2], greater than 100 µM.

`CCO[C@H]1O[C@@H]([C@H](O)C(C)(C)O)C[C@H]1[C@H]1CC=C2[C@]3(C)[C@H](O)C[C@H]4C(C)(C)[C@H](OC(C)=O)CC[C@]4(C)[C@H]3CC[C@]21C` [CHISOPANIN H]: the IC50 with RAW264.7 [1] was greater than 50 µM; with RAW264.7 [2] it was greater than 100 µM.

For `CCOC(C)(C)[C@@H](O)[C@H]1C[C@@H]([C@H]2CC=C3[C@]4(C)[C@H](O)C[C@H]5C(C)(C)[C@H](OC(C)=O)CC[C@]5(C)[C@H]4CC[C@]32C)[C@H](OC)O1` [CHISOPANIN I], the concentration for half-maximal inhibition (IC50) with RAW264.7 [1] was 5.3 µM; in the test with RAW264.7 [2], greater than 100 µM.

Regarding `CCOC(C)(C)[C@@H](O)[C@H]1C[C@@H]([C@H]2CC=C3[C@]4(C)[C@H](O)C[C@H]5C(C)(C)[C@H](OC(C)=O)CC[C@]5(C)[C@H]4CC[C@]32C)[C@@H](OC)O1` [CHISOPANIN J], the IC50 is 12.3 µM with RAW264.7 [1] and greater than 100 µM with RAW264.7 [2].

As to `CC(=O)O[C@@H]1CC[C@]2(C)[C@H]3CC[C@]4(C)C(=CC[C@H]4C4=CC(C(O)C(C)(C)O)OC4=O)[C@]3(C)[C@H](O)C[C@H]2C1(C)C` (stereo partly specified) [CHISOPANIN K], the IC50 in the test with RAW264.7 [1] turned out to be 33.4 µM; in the test with RAW264.7 [2], 47.4 µM.

With `C[C@@H]1C[C@H]2[C@@H]3CCC4=CC(=O)C=C[C@]4(C)[C@@]3(F)[C@@H](O)C[C@]2(C)[C@@]1(O)C(=O)CO` [DEXAMETHASONE], the IC50 in the test on RAW264.7 [1] was 0.86 µM.

Regarding `O=c1c(-c2ccc(O)cc2)coc2cc(O)cc(O)c12` [GENISTEIN], the IC50 in the test on RAW264.7 [2] worked out at 19.1 µM.
